In ChEMBL document CHEMBL1129975, “Depsides and depsidones as inhibitors of HIV-1 integrase: discovery of novel inhibitors through 3D database searching” (J Med Chem, 1997) one finds IC50 data, which are given here for 35 compounds.

Experiment [1] has as its target T1, Human immunodeficiency virus type 1 integrase (Human immunodeficiency virus 1, UniProt Q7ZJM1). Nature of the experiment: Inhibitory concentration of compound against strand transfer of HIV-1 integrase in experiment 1&2. In outline:
(§1)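 Purified recombinant HIV-1 integrase (200 nM final) preincubated with inhibitor for 30 min at 30 °C. Buffer: 25 mM MOPS pH 7.2, 7.5 mM MnCl2, 50 mM NaCl, 10% DMSO, 10% glycerol, 0.1 mg/mL BSA. Then 20 nM 5′-32P-labelled 21-mer blunt-end U5 LTR duplex was added for 1 h. Products were resolved on a denaturing 20% polyacrylamide/urea gel. IC50 was read from a percent-inhibition versus concentration plot.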

Experiment [2] addresses T1, Human immunodeficiency virus type 1 integrase. Nature of the experiment: Inhibitory concentration of compound against 3'-processing of HIV-1 integrase in experiment 1&2. The procedure, abridged:
as §1

Experiment [3] has the same target. Nature of the experiment: Inhibitory concentration of compound against strand transfer of HIV-1 integrase in experiment 2.
Experiment [4] has the same target. Nature of the experiment: Inhibitory concentration of compound against strand transfer of HIV-1 integrase in experiment 1.
Experiment [5] shares this target. Nature of the experiment: Inhibitory concentration of compound against 3'-processing of HIV-1 integrase in experiment 1.
For experiment [6] the target is unchanged. Briefly: Inhibitory concentration of compound against 3'-processing of HIV-1 integrase in experiment 2.
The target is the same in experiment [7]. Briefly: Inhibitory concentration of compound against disintegration (reversal of strand transfer)of HIV-1 integrase. The procedure, abridged: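 Disintegration run under the integrase assay conditions (200 nM enzyme preincubated 30 min at 30 °C in MnCl2/MOPS buffer, then 1 h with substrate). Substrate was a Y-shaped branched oligonucleotide mimicking a strand transfer product, 32P-labelled at the 5′ end of its 15-mer. The core-truncated mutant IN50-212 was used as enzyme. The 30-mer product was resolved on a denaturing 20% gel. IC50 was taken from a percent-inhibition plot.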

The target of experiment [8] is T2, Human immunodeficiency virus type 2 integrase (Human immunodeficiency virus 2, UniProt P89582).
T2 sequence (P89582 whole entry): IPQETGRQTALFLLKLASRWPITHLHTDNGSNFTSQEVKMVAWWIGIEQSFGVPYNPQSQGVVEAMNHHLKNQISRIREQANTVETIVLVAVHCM
Briefly: Inhibitory concentration of compound against strand transfer of HIV-2 integrase. The procedure, abridged: (§2)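 Integrase (200 nM final) preincubated with inhibitor for 30 min at 30 °C in pH 7.2 MOPS/HEPES buffer with 7.5 mM MnCl2, 10% DMSO, BSA and 2-mercaptoethanol. Then 20 nM 5′-32P-labeled 21-mer U5 LTR duplex was added for 1 h. Quenched with formamide/EDTA dye and run on denaturing 20% PAGE. IC50 read from a plot of % inhibition against drug concentration.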

Experiment [9] addresses T2, Human immunodeficiency virus type 2 integrase. Briefly: Inhibitory concentration of compound against 3'-processing of HIV-2 integrase.
Experiment [10] has the same target.
For experiment [11] the target is unchanged. Nature of the experiment: Inhibitory concentration of compound against strand transfer of HIV- integrase. The procedure, abridged: as §2
The target is the same in experiment [12]. Briefly: Inhibitory concentration of compound against 3' processing of HIV-2 integrase. In outline: as §2

T1 sequence (Q7ZJM1 whole entry): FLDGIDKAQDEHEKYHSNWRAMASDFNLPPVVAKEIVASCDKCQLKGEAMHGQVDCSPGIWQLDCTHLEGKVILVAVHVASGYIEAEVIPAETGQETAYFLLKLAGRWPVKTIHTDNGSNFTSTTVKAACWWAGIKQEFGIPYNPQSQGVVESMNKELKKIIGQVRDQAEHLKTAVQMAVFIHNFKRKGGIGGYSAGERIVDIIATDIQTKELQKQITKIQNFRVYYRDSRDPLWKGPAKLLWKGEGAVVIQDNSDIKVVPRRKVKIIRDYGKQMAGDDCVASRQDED

Consider `Cc1cc(O)c(C=O)c2c1C(=O)Oc1c(COC(=O)/C=C/C(=O)O)c(O)c(C(=O)O)c(C)c1O2` [FUMARPROTOCETRARIC ACID], for which the IC50 (usually the concentration needed to halve the response being measured) in [1] is 4.6 µM; in [2], 4.9 µM; in [3], 7.3 µM.
With `Cc1cc(O)c(C=O)c2c1C(=O)Oc1c(CO)c(O)c3c(c1O2)C(O)OC3=O` (stereo not given) [SLAZINIC ACID], the half-maximal inhibitory concentration (IC50) in experiment [4] was 12.6 µM; in experiment [3] it was 6.2 µM; in [5] it was 19 µM; in [6] it was 16 µM.
For `Cc1cc(Cc2cc(C)c(O)c(C(=O)O)c2)cc(C(=O)O)c1O`, the IC50 in experiment [1] turned out to be 68.5 µM; in experiment [2], 61.8 µM.
As to `O=C(O)c1ccccc1C(c1cc(Br)c(O)c(Br)c1)c1ccc(Br)c(O)c1Br` (stereo not given), the half-inhibitory concentration (IC50) came to 38.8 µM in experiment [4], 27.2 µM in [3], 43.7 µM in experiment [5] and 25.6 µM in experiment [6].
The matching figures for `O=C1OC2C(O)COC2(O)C1(O)Cc1cc(O)c(O)c(Br)c1Br` (stereo not given): 50.2 µM, 24.3 µM, 64.7 µM and 28.7 µM.
As for `O=C(O)c1cc(/N=N\c2ccccc2C(=O)O)ccc1O`, the 50% inhibitory concentration (IC50) in [4] worked out at 116 µM; in experiment [3], 224 µM; in [5], 116 µM; in experiment [6] it was 211 µM.
For the compound `COC(=O)c1c(C)cc(OC(=O)c2c(C)cc(O)c(C=O)c2O)c(C)c1O` [ATRANORIN], the IC50 was found to be 36 µM in [4]; 128 µM in experiment [7]; 44 µM in experiment [3]; 61 µM in [5]; 62.4 µM in [6].
The matching figures for `CC(=O)C1=C(NNC(=O)c2ccccn2)[C@@]2(C)C(=CC1=O)Oc1c(C(C)=O)c(O)c(C)c(O)c12`: 48.5 µM, 39 µM, 55 µM, 73 µM and 60.8 µM.
On to `Cc1cc(C(c2cc(C)c(O)c(C(=O)O)c2)c2cc(C)c(O)c(C(=O)O)c2)cc(C(=O)O)c1O`, for which the 50% inhibitory concentration (IC50) in [4] is 16.7 µM; in experiment [3], less than 23.4 µM; in experiment [5], 20.4 µM; in [6], less than 23.4 µM.
Consider `Nc1cc(C(=O)O)c(-c2cc(O)c(N)cc2C(=O)O)cc1O`, for which the IC50 amounted to 234 µM in experiment [4] and 212 µM in experiment [5].
Turning to `Cc1ncc(COP(=O)(O)O)c(C2NC(C(=O)O)CS2)c1O` (stereo not given), the 50% inhibitory concentration (IC50) turned out to be 93.4 µM in experiment [4], 31.7 µM in [3], 91.7 µM in experiment [5] and 75.1 µM in [6].
On the same counts, the results for `Cc1cc(C(O)(c2cc(C)c(O)c(C(=O)O)c2)c2cc(C)c(O)c(C(=O)O)c2)cc(C(=O)O)c1O` are 21.8 µM, 23 µM, 35.8 µM and 32.8 µM.
Turning to `Cc1cc(O)c(C=O)c2c1C(=O)Oc1c(C)c(O)c(C(=O)O)c(C)c1O2`, the concentration for half-maximal inhibition (IC50) amounted to 6.5 µM in experiment [1], 4.6 µM in experiment [2] and 33.5 µM in [7].
For the compound `COC(=O)c1c(C)c2c(c(C)c1O)OC(=O)c1c(C)cc(O)c(C=O)c1O2`, the 50% inhibitory concentration (IC50) came to 4.4 µM in experiment [1], 5.4 µM in experiment [2] and 26 µM in experiment [7].
For `COc1cc(C)c2c(c1C)OC(=O)c1c(C)c(Cl)c(O)c(C=O)c1O2`, the half-inhibitory concentration (IC50) in experiment [4] was found to be 1.6 µM; in [7], 12.8 µM; in experiment [3] it was 2.7 µM; in experiment [5], 2.2 µM; in experiment [6], 2.7 µM.
For `CCCCCc1cc2cc(O)cc(Oc3c(O)cc(O)c(C(=O)O)c3CCCCC)c2c(=O)o1`, the half-inhibitory concentration (IC50) stood at 45.7 µM in experiment [4], 35 µM in [7] and 52.2 µM in [5].
In the case of `O=C(/C=C/c1ccc(O)c(O)c1)O[C@H]1[C@H](O)C[C@](O)(C(=O)O)C[C@H]1OC(=O)/C=C/c1ccc(O)c(O)c1`, the IC50 in experiment [8] was found to be 0.5 µM; in [4], 0.6 µM; in experiment [9], 0.5 µM; in [3], 0.7 µM; in experiment [5], 1.3 µM; in experiment [6], 0.7 µM.
As for `O=C(O)c1cnc2c(ccc3ncc(C(=O)O)c(O)c32)c1O`, the IC50 in [4] turned out to be 9.8 µM; in experiment [3], 6.1 µM; in experiment [5], 7.6 µM; in [6], 6.1 µM.
On to `CCOC(=O)c1cnc(NCCCNc2ncc(C(=O)OCC)c(=O)[nH]2)[nH]c1=O`, for which the IC50 in experiment [4] was 16.7 µM; in experiment [3], 7.9 µM; in [5], 12.8 µM; in experiment [6], 11.6 µM.
For `COc1cc(C)c2c(c1C=O)Oc1c(c(C)c(O)c3c1C(O)OC3=O)OC2=O` (stereo not given) [STICTIC ACID], the IC50 came to 2.6 µM in experiment [4]; 11.7 µM in experiment [7]; 1.9 µM in experiment [3]; 4.4 µM in experiment [5]; 2.9 µM in experiment [6].
Turning to `Cc1c2cc(O)c(=O)cc-2oc2cc(O)c(O)cc12`, the concentration for half-maximal inhibition (IC50) is 1.1 µM in experiment [4]; 1.5 µM in experiment [10]; 2.3 µM in experiment [9]; 0.9 µM in experiment [3]; 1.1 µM in experiment [5]; 1.5 µM in experiment [6].
With `O=C(/C=C/c1ccc(O)c(O)c1)O[C@@H]1C[C@](O)(C(=O)O)C[C@@H](O)[C@H]1O` (single isomer, unassigned) [CHLOROGENIC ACID], the IC50 is 45.8 µM in [4], 31.3 µM in experiment [3], 87.8 µM in experiment [5] and 58.2 µM in experiment [6].
Consider `CC(=O)C1=C(O)C=C2Oc3c(C(C)=O)c(O)c(C)c(O)c3[C@@]2(C)C1=O` [(+)-USNIC ACID], for which the results for the IC50 in experiment [1], in [2] and in [7] were 124 µM, 126 µM and 133 µM, respectively.
As to `O=C(NC(Cc1ccc(O)c(O)c1)C(=O)OCc1ccccc1)c1ccc([N+](=O)[O-])cc1` (stereo not given), the 50% inhibitory concentration (IC50) is 55.4 µM in [4], 76.6 µM in experiment [3], 163 µM in [5] and 253 µM in experiment [6].
The matching figures for `O=C(O)c1ccc(C(=O)O)c2c(C(=O)O)ccc(C(=O)O)c12`: 176 µM, 182 µM, 122 µM and 174 µM.
Turning to `CCCCCC(=O)Cc1cc(O)cc2c1C(=O)Oc1cc(O)c(C(=O)O)c(CCCCC)c1O2` [PHYSODIC ACID], the values for the IC50 in experiment [1], in experiment [2] and in [7] were 30.9 µM, 38.5 µM and 32.5 µM, respectively.
With `O=C(Nc1ccc(C(=O)O)c(O)c1)c1ccc(C(=O)Nc2ccc(O)c(C(=O)O)c2)cc1`, the IC50 came out at 16.3 µM in experiment [4], 20 µM in experiment [3], 23.6 µM in experiment [5] and 25.2 µM in experiment [6].
Regarding `O=C(NO)c1cc(O)c(O)c(O)c1`, the half-maximal inhibitory concentration (IC50) came to 0.5 µM in experiment [4]; 1.6 µM in experiment [11]; 1.6 µM in [3]; 1.6 µM in [12]; 1.1 µM in [5]; 3.2 µM in experiment [6].
Take `O=C(c1ccc(O)cc1O)C1C(c2ccc(O)cc2)OC(c2ccc(O)cc2)C1C(=O)c1ccc(O)cc1O` (stereo not given): the concentration for half-maximal inhibition (IC50) is 143 µM in experiment [4], 129 µM in experiment [3], 165 µM in experiment [5] and 169 µM in experiment [6].
The matching figures for `O=C1C(O)=C(c2ccccc2)C12CSC1(CS2)C(=O)C(O)=C1c1ccccc1` (stereo not given): 172 µM, 54.8 µM, 132 µM and 60 µM.
With `CCCCCc1cc(O)cc2c1Oc1cc(O)cc(C(=O)CCCC)c1C(=O)O2`, the IC50 was 39.2 µM in experiment [4], 28.1 µM in experiment [3], 59.9 µM in experiment [5] and 42.2 µM in [6].
In the case of `COc1cc(C(=O)O)c2c(c1C)OC(=O)c1c(C)cc(O)c(C=O)c1O2` [PSOROMIC ACID], the IC50 in experiment [4] turned out to be 5.3 µM; in experiment [3] it was 12.3 µM; in [5] it was 17 µM; in experiment [6], 15.1 µM.
Take `O=[N+]([O-])c1cccc(/C=N/CCN2CCN(CC/N=C/c3cccc([N+](=O)[O-])c3O)C2c2cccc([N+](=O)[O-])c2O)c1O`: the IC50 worked out at 36.7 µM in [4], 49.5 µM in experiment [3], 52.7 µM in experiment [5] and 60.8 µM in experiment [6].
`C[C@@](O)(/C=C/[C@H]1CC=CC(=O)O1)[C@@H](C[C@@H](O)C=CC=C/C=C/CO)OP(=O)(O)O` [FOSTRIECIN]: the concentration for half-maximal inhibition (IC50) in experiment [4] came to 12.8 µM; in experiment [3] it was 52.7 µM; in experiment [5], 41.3 µM; in [6] it was 118 µM.
On to `CCN(CC)c1ccc(Cc2ccc(N(C)C)c(Cl)c2)cc1`, for which the half-inhibitory concentration (IC50) amounted to 45.8 µM in experiment [4], 38.6 µM in experiment [3], 61.8 µM in [5] and 78.6 µM in experiment [6].
